Peptide text beside a SMILES is read from it.
Columns and labels:
[1] = biological target: DPP4 (dipeptidyl peptidase 4) (Rattus norvegicus, UniProt P14740); assay: Metabolic stability in rat serum assessed as half life of DPP4-mediated compound degradation; type: ADME, cell-free
[2] = biological target: Dipeptidyl peptidase 4 (Homo sapiens, UniProt P27487); assay: Competitive inhibition of human recombinant DPP4 using AP-pNA as substrate preincubated for 30 mins followed by substrate addition measured after 30 mins by spectrophotometric analysis
Sequence of Dipeptidyl peptidase 4 (Homo sapiens, UniProt P27487) (P27487 whole entry): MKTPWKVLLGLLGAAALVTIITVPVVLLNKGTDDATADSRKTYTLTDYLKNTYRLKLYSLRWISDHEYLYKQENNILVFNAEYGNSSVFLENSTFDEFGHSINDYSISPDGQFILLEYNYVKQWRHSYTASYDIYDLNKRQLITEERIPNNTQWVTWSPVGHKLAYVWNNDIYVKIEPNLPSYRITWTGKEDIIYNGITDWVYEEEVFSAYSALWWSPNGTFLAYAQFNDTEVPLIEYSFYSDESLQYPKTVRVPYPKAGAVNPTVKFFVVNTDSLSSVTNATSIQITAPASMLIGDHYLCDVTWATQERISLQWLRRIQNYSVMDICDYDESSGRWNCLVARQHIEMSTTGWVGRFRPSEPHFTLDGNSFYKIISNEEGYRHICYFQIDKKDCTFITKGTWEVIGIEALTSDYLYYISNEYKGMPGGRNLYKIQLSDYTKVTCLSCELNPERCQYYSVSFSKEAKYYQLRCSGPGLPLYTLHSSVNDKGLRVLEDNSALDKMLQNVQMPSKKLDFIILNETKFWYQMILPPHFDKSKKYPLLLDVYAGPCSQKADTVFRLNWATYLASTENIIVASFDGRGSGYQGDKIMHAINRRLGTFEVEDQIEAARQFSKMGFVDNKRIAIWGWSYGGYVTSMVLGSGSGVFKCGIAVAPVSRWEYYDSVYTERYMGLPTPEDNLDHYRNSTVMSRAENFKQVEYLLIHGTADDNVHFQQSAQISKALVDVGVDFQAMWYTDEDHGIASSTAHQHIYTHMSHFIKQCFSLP

[3] = biological target: Dipeptidyl peptidase 4 (Sus scrofa, UniProt P22411); assay: Stability of the compound assessed as porcine DPP4-mediated compound degradation at 0.1 mM measured over 30 mins by reverse-phase HPLC/MS analysis; type: ADME; details: pig, 0.5 h, 100 µM
Sequence of Dipeptidyl peptidase 4 (Sus scrofa, UniProt P22411) (P22411 whole entry): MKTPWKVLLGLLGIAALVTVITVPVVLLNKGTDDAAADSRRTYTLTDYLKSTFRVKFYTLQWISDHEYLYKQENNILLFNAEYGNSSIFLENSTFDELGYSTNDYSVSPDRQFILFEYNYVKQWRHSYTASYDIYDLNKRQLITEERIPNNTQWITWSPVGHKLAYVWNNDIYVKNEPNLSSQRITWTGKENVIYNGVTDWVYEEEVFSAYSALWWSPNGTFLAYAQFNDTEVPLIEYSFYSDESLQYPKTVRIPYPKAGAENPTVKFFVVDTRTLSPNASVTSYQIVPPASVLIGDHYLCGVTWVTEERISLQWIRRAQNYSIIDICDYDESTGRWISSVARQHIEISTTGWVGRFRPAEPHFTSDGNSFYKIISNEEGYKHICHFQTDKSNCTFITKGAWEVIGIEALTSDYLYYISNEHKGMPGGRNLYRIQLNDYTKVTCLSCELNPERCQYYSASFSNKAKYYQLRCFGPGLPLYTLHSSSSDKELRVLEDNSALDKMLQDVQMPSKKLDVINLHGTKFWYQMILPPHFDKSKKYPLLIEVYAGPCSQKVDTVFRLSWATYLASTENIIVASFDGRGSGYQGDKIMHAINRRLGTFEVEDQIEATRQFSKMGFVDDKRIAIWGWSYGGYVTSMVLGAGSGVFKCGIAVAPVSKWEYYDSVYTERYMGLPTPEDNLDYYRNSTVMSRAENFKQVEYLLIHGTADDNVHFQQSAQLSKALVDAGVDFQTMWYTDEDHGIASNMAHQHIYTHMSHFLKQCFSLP
Procedure, shortened: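 Peptide (0.1 mM) incubated at 37 °C with DPP IV purified from porcine kidney (10 mU/mL) in 50 mM HEPES, 0.14 M NaCl, pH 8.0. Samples taken at set times and quenched with 10% (v/v) 0.1 M HCl. Intact peptide quantified by reverse-phase HPLC-MS and expressed as percent of the time-0 amount.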

[4] = biological target: Trypsin (Sus scrofa, UniProt P00761); assay: Stability of the compound assessed as porcine pancreatic trypsin-mediated compound degradation at 0.1 mM after 10 secs by reverse-phase HPLC/MS analysis; type: ADME; details: pig, isolated protein, 10 s, 100 µM
Sequence of Trypsin (P00761 whole entry): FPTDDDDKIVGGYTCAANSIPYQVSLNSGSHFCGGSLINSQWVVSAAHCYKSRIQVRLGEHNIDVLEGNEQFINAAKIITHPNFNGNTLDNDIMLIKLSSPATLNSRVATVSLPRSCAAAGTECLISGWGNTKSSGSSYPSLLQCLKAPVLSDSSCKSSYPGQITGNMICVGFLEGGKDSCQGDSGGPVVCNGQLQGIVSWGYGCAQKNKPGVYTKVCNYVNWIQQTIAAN
Procedure, shortened: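 Peptide (0.1 mM) incubated at 37 °C with 100 nM purified porcine pancreatic trypsin in 50 mM Tris-HCl, 20 mM CaCl₂, pH 8.0. Timed samples were acid-quenched with 10% (v/v) 0.1 M HCl, then analysed by reverse-phase HPLC-MS. Mean ± range of two independent experiments.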

[5] = biological target: Chymotrypsinogen A (Bos taurus) (UniProt P00766); assay: Stability of the compound assessed as bovine pancreatic chymotrypsin-mediated compound degradation at 0.1 mM after 10 secs by reverse-phase HPLC/MS analysis; details: cow, isolated protein, 10 s, 100 µM
[6] = biological target: DPP4 (dipeptidyl peptidase 4) (Homo sapiens, UniProt P27487); assay: Metabolic stability in human plasma assessed as half life of DPP4-mediated compound degradation; type: ADME
Sequence of DPP4 (dipeptidyl peptidase 4) (Homo sapiens, UniProt P27487) (P27487 whole entry): as the sequence (P27487 whole entry) above

Sequence of DPP4 (dipeptidyl peptidase 4) (Rattus norvegicus, UniProt P14740) (P14740 whole entry): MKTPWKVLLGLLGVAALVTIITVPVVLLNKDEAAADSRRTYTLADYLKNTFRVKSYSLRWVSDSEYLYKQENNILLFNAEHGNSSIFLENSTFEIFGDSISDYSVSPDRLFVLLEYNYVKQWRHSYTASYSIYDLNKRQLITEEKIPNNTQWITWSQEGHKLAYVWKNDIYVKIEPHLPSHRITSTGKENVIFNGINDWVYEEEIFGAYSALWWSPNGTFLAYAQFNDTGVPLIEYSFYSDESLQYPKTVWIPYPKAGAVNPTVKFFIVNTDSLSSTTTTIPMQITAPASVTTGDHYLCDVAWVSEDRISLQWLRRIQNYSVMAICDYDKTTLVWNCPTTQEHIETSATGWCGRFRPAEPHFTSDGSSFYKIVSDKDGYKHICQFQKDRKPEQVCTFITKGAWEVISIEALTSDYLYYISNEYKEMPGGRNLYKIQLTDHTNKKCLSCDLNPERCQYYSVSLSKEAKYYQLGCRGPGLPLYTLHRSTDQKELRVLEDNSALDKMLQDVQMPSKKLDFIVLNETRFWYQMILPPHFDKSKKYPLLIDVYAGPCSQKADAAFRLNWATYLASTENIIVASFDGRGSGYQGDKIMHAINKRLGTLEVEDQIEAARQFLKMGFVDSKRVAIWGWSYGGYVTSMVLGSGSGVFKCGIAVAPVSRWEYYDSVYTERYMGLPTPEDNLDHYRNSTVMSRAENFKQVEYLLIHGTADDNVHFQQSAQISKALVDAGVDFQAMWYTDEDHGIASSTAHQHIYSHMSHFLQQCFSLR

How did the half-life [1] turn out when `CC(C)[C@H](N)C(=O)N1CCC[C@H]1C(=O)N[C@@H](CC(=O)O)C(=O)N1CCC[C@H]1C(=O)N[C@@H](CCCNC(=N)N)C(N)=O` (H-VPDPR-NH2) was run?
The half-life was 5 min.

And the Ki [2]?
The Ki was 142 µM.

Which results are given for `CC[C@H](C)[C@H](NC(=O)[C@H](Cc1ccccc1)NC(=O)[C@H](CCC(=O)O)NC(=O)[C@H](CCCCN)NC(=O)[C@H](C)NC(=O)[C@H](C)NC(=O)[C@H](CCC(N)=O)NC(=O)CNC(=O)[C@H](CCC(=O)O)NC(=O)[C@H](CC(C)C)NC(=O)[C@H](Cc1ccc(O)cc1)NC(=O)[C@H](CO)NC(=O)[C@H](CO)NC(=O)[C@@H](NC(=O)[C@H](CC(=O)O)NC(=O)[C@H](CO)NC(=O)[C@@H](NC(=O)[C@H](Cc1ccccc1)NC(=O)[C@@H](NC(=O)CNC(=O)[C@H](CCC(=O)O)NC(=O)[C@H](C)NC(=O)[C@@H](N)Cc1c[nH]cn1)[C@@H](C)O)[C@@H](C)O)C(C)C)C(=O)N[C@@H](C)C(=O)N[C@@H](Cc1c[nH]c2ccccc12)C(=O)N[C@@H](CC(C)C)C(=O)N[C@H](C(=O)N[C@@H](CCCCN)C(=O)NCC(=O)N[C@@H](CCCNC(=N)N)C(N)=O)C(C)C`?
Stability [3]: Stable; Stability [4]: Unstable; Stability [5]: Unstable

Which half-life [6] does the source give for `CC[C@H](C)[C@H](NC(=O)[C@H](CCCNC(=N)N)NC(=O)[C@H](CC(=O)O)NC(=O)[C@H](CCSC)NC(=O)[C@H](CCCCN)NC(=O)[C@H](CCCNC(=N)N)NC(=O)CNC(=O)[C@H](Cc1ccccc1)NC(=O)[C@H](CS)NC(=O)CNC(=O)[C@H](CO)NC(=O)CNC(=O)[C@H](CCC(N)=O)NC(=O)[C@@H](NC(=O)[C@H](CCSC)NC(=O)[C@H](CCCCN)NC(=O)[C@@H]1CCCN1C(=O)[C@@H](N)CO)C(C)C)C(=O)N[C@@H](CO)C(=O)N[C@@H](CO)C(=O)N[C@@H](CO)C(=O)N[C@@H](CO)C(=O)NCC(=O)N[C@@H](CC(C)C)C(=O)NCC(=O)N[C@@H](CS)C(=O)N[C@@H](CCCCN)C(=O)N[C@H](C(=O)N[C@@H](CC(C)C)C(=O)N[C@@H](CCCNC(=N)N)C(=O)N[C@@H](CCCNC(=N)N)C(=O)N[C@@H](Cc1cnc[nH]1)C(N)=O)C(C)C` here?
Its half-life is 15 min.
